Screening data (PubChem BioAssay)
Compounds with a hit are over-represented: about 2.5% of the library has one in this group of screens.
PRMT1 FP inh – blocks human protein arginine methyltransferase 1. recombinant PRMT1, activity-based probe fluorescence polarization. Q99873. inhibition, % at 2.79 µM. hit rate 1.3% among 370,000;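 active = inhibition above about 21% made by adding two undisclosed values, limit read from the data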
Target sequence (Q99873 whole entry, looked up): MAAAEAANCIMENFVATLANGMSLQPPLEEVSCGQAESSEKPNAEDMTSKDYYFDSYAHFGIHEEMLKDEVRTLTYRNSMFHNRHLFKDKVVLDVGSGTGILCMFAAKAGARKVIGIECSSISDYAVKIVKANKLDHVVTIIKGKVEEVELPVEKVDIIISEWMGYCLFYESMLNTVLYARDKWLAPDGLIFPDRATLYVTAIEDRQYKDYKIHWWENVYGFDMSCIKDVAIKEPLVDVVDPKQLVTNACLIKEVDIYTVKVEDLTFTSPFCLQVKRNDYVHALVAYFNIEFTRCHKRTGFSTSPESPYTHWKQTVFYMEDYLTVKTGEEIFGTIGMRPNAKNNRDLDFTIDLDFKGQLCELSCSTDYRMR
ABHD4 inh – inhibitors of mouse ABHD4 | Q8VD66 | purified mABHD4, FP-Rh probe fluorescence polarization | inhibition, % at 8.92 µM | hit rate 0.54% among 370,000 | AID 720543;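 active = inhibition exceeding the mean over every tested compound plus 3 SD, cut at about 30% in these data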
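Doses – 8.92 µM, single dose · Material – wild-type mouse ABHD4 protein · Replication – single well per compound (singlicate) · Measure – percent inhibition of probe binding, normalized to plate controls · Schedule – 45 min compound pre-incubation plus 60 min probe step, 25 °C · Detection – fluorescence polarization with parallel and perpendicular emission, 525/598 nm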
HTRA1 inhibitor – blocks human HTRA1 serine peptidase | Q92743 | recombinant HTRA1, FP-rhodamine activity-based probe, fluorescence polarization | inhibition, % at 5.96 µM | hit rate 0.5% among 340,000 | AID 504803; in the data active = inhibition above about 36%
SIAE inh – inhibitors of human sialic acid acetylesterase SIAE; SIAE FP-Rh probe binding, fluorescence polarization; inhibition, % at 9.66 µM; hit rate 0.69% among 370,000; AID 1053197;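 active = inhibition above a cutoff: mean of compounds within the control limits plus 3 SD of those, cut at about 17% in these data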
TCR CD3 inh – inhibitors of human TCR-CD3 interaction | TAMRA-labeled TCR probe fluorescence, biochemical | inhibition, % at 9.4 µM | hit rate 0.37% among 360,000 | AID 651800;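 also: recombinant mutant TCR 2C K166C tagged with TAMRA read by polarization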
BSA probe FL – interferes with TAMRA-BSA probe, flagging TCR-CD3 hits | TAMRA-labeled BSA probe fluorescence counterscreen | hit rate 10% among 1,200 | inhibition, % at 9.4 µM | AID 652035 | shares compounds with TCR CD3 inh; in the data active = inhibition above about 23%
TCR-CD3 conf – TCR-CD3 interaction inhibition, confirmation; shares compounds with TCR CD3 inh; TAMRA-labeled TCR probe fluorescence binding assay; inhibition, % at 9.4 µM; hit rate 48% among 1,200; AID 652036
A number is an active result; – = inactive; · = no result given. Rule as the data show it, unless noted: active = inhibition above about 19%; inactive = the rest.

SMILES	PRMT1 FP inh	ABHD4 inh	HTRA1 inhibitor	SIAE inh	TCR CD3 inh	BSA probe FL	TCR-CD3 conf
CC(C)C(=O)Nc1cccc(C(=O)Nc2nnc(C(C)C)s2)c1	–	–	–	–	–	·	·
Cc1onc(-c2ccccc2)c1C(=O)NN=Cc1cc(Cl)cc(Cl)c1O	–	–	·	–	27	–	34
CC(CCc1ccccc1)NC(=O)COC(=O)c1ccc(NC(=O)CC#N)cc1 (stereo not given)	–	–	–	–	30	–	–
CC1(C(=O)Nc2cccc3ccccc23)CCN1C(=O)C1(c2ccccc2)CCCC1 (stereo not given)	–	–	·	–	–	·	·
CCOC(=O)c1cc(C#N)c(=S)[nH]c1C	–	–	–	–	–	·	·
COc1ccccc1NS(=O)(=O)c1ccc(N/N=C/C=C/c2ccccc2[N+](=O)[O-])c([N+](=O)[O-])c1	–	–	–	–	–	·	·
c1coc(CSSCc2ccco2)c1	49	–	–	–	20	–	–
O=C(Nc1ccccc1)Nc1nc2ncccn2c1-c1ccc(F)cc1	–	–	·	–	·	·	·
CCC1CCCCN1c1nc(-c2ccncc2)nc2ccccc12 (stereo not given)	–	–	–	–	44.2	–	–
Cc1cccc(C)c1NC(=O)C1(C)CSCC(=O)N1CCCN1CCOCC1 (stereo not given)	–	–	·	–	–	·	·
CSc1cnn(-c2ccccc2)c(=O)c1SC	–	–	–	–	–	·	·
Cc1nnsc1C(=O)N/N=C/c1ccccc1	–	–	–	–	–	·	·
O=C(NNC(=O)c1ccc(O)cc1O)c1ccc(-c2ccccc2)cc1	–	–	–	–	28	–	22
Cc1cc(=O)oc2c(CN3CCC(C)CC3)c(O)c(Cl)cc12	–	–	–	26.1	24.9	33.3	35.3
C/C(=N\NC(=O)c1c[nH]c2ccccc12)c1ccccn1	–	–	–	–	–	·	·
O=C(NNC(=O)c1cc(Cl)ccc1O)c1cccs1	–	–	–	–	25	–	19
O=C(O)Cn1nnc(-c2ccccc2)c1COc1ccccc1	–	–	·	–	–	·	·
CCOC(=O)CSc1nc(-c2cccs2)nc2c1c(=O)n(C)c(=O)n2C	–	–	–	–	–	·	·
CCC(CC)C(C(=O)NCc1ccccc1)N1CCN(c2cccc(C)c2C)CC1 (stereo not given)	–	–	·	–	31	–	–
CC(C)Cc1nnc(NC(=O)CCC(=O)NC2CCCCC2)s1	–	–	–	–	20	–	–
CCC1Cc2[nH][nH]c(=O)c2C(CC)O1 (stereo not given)	–	–	·	–	–	·	·
O=C(COC(=O)/C=C/c1ccc(F)cc1)NCC1CCCO1 (stereo not given)	–	–	–	–	–	·	·
CCOc1ccccc1/C=N/NC(=O)c1c(C)nc2ccc(Br)cn12	–	–	–	–	–	·	·
Brc1ccc(-c2ccc3c(n2)CCCN3Cc2ccccn2)cc1	–	–	·	–	–	·	·
O=c1c2ccccc2c(C=Nc2ccccc2O)c(O)n1-c1nccs1	–	–	–	–	61.5	–	49.7
CCN(CC)C(=O)C1=C(C)N(CCC2=CCCCC2)C(=O)C(CC(=O)NCc2ccco2)C1 (stereo not given)	–	–	–	–	–	·	·
Cc1ccc(NC(=S)Nc2ccc(C(C)C)cc2)cc1S(=O)(=O)N1CCCCCC1	–	–	–	–	22.5	–	–
Cc1cc(/C=C2\SC(=O)NC2=O)c(C)n1-c1ccc(N(C)C)cc1	–	–	–	–	27	–	–
COc1cc(C2NC(=O)CCC2[N+](=O)[O-])cc(OC)c1OC (stereo not given)	–	–	–	–	22.6	–	–
Cc1ccccc1NS(=O)(=O)c1ccc(C(=O)NCC2(N3CCOCC3)CCCCC2)cc1	–	–	–	–	27.3	–	–
